Compound activity from PubChem BioAssay.
MrgX1 PAM: allosterically activates human MrgX1 receptor signaling. MrgX1-HEK293, Fluo-4 calcium flux, FDSS; hits give high values. B-score at 10 µM. AID 588675. 310,000 compounds, 0.63% hits. Q96LB2;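 active = plate-corrected calcium response at least 3 library SD above typical, normal starting fluorescence, not activating the receptor alone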;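 note: compound read alongside a low EC10 to EC30 dose of BAM8-22 agonist; peak minus trough fluorescence over baseline measured at the second addition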
Target sequence (Q96LB2 whole entry, looked up): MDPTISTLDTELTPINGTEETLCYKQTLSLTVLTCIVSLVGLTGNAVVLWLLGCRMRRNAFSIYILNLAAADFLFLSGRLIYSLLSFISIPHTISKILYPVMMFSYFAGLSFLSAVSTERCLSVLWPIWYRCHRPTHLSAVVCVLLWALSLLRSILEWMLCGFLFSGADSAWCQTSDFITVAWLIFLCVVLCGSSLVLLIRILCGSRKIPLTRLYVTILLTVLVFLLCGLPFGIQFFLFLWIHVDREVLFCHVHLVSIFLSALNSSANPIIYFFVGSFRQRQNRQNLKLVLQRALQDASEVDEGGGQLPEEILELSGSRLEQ
MrgX1 agonist: human MrgX1 receptor agonism, primary screen; Q96LB2; MrgX1-HEK293 cells, Fluo-4 calcium fluorescence, agonist mode; hits give high values; B-score at 10 µM; 310,000 compounds, 0.44% hits;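 active = calcium response B-score plate-corrected fluorescence ratio at least 3 library SD, with starting fluorescence B-score inside 5 SD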
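Material – MrgX1-expressing HEK293 cells · Input – 15,000 cells seeded per well · Dosing – compound as first of three additions · Times – overnight seeding, then 1 h dark dye loading · Measured by – kinetic Fluo-4 NW fluorescence of intracellular calcium · Read-out – B-scored fluorescence response ratio · Benchmarks – positive and negative control wells on each plate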
MrgX1 antag: blocks BAM8-22 activation of human MrgX1 receptor; Q96LB2; MRGX1-HEK293 calcium flux, Fluo-4, BAM8-22 antagonism; hits give low values; B-score at 10 µM; 310,000 compounds, 1.3% hits; AID 588676;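 active = calcium-response B-score plate-corrected more than 3 library SD below zero, starting fluorescence within 5 deviations, no agonist response on first addition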;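 note: peak minus trough fluorescence over baseline after final BAM8-22 challenge near maximal dose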
RGS4 inh: human RGS4 inhibition. 310,000 compounds, 0.45% hits. P49798. HEK293 M3R/RGS4 inducible, Fluo-4 calcium flux; hits give high values; triggered by carbachol at its EC20. B-score at 10 µM;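 active = B-score, a plate-corrected calcium signal, over three deviations above library mean, with baseline fluorescence within five deviations of library mean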;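 note: RGS4 expression induced by doxycycline in cells with stable M3 receptor; B-score is computed from the integrated fluorescence ratio over baseline after carbachol; higher B-score means a larger calcium signal and so more RGS4 inhibition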
Target sequence (P49798 whole entry, looked up): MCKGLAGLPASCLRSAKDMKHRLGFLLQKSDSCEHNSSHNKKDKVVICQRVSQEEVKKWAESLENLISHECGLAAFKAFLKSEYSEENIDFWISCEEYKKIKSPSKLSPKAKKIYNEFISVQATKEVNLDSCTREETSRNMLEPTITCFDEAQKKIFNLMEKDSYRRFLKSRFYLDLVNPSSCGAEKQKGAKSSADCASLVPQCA
RGS4 pot: potentiators or activators of RGS4; HEK293 M3R/inducible RGS4, carbachol calcium flux Fluo4; hits give low values; B-score at 10 µM; 310,000 compounds, 0.92% hits;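 active = B-score of the integrated calcium signal more than 4 SD below the library mean, with starting fluorescence not abnormally high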;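 note: negative B-score means reduced calcium response which marks RGS4 activation or potentiation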
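Also added: carbachol at ECmax as muscarinic agonist stimulus; Assay system: HEK293 cells with stable M3R and inducible RGS4; Timing: overnight RGS4 induction, 30 min dye load 37 °C, 20 min compound RT; Measured by: Fluo4-AM (2 µM) calcium-flux fluorescence, kinetic read.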
MrgX1 ant reconf: human MrgX1 receptor antagonism, re-confirmation screen | shares compounds with MrgX1 antag | MrgX1-HEK293, BAM8-22 calcium flux, Fluo-4; hits give low values | remaining BAM8-22 calcium response % of control (hits give low values), % at 10 µM | 2,300 compounds, 19% hits | AID 602420;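 active = remaining agonist calcium response no higher than 100% minus 3 SD of agonist-only control wells, with starting fluorescence near control levels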;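 note: agonist BAM8-22 given at a near maximal EC90 to ECmax level; peak minus minimum fluorescence divided by baseline after agonist addition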
HEK293 Ca flux: activity in parental HEK293 cells lacking MrgX1. Fluo-4 calcium fluorescence, FDSS. shares compounds with MrgX1 antag. fluorescence ratio F(max-min)/F0 at 10 µM. 4,000 compounds, 2% hits;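 active = duplicate-averaged calcium fluorescence ratio at least three times the standard deviation of buffer wells, a nonspecific response in parental cells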
HEK293 Ca counter: activity in parental HEK293 cells without MrgX1 | 4,000 compounds, 0.4% hits | parental HEK293 calcium flux, Fluo-4 fluorescence ratio; hits give high values | AID 624114 | fluorescence ratio F(max-min)/F0 at 10 µM | shares compounds with MrgX1 antag;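 active = calcium fluorescence ratio, averaged over duplicates, at least 3 SD of the buffer-well ratio, meaning a nonspecific response in receptor-free cells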;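 note: untransfected parental HEK293 lacking MrgX1 used as counterscreen for MrgX1 allosteric activators; fluorescence change taken during the second addition on a kinetic imager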
HEK293 Ca cntr2: counter-screen for MrgX1 activators: effect in parental HEK293 cells. 4,000 compounds, 8.7% hits. fluorescence ratio F(max-min)/F0 at 10 µM. shares compounds with MrgX1 antag. AID 624115. Fluo-4 calcium fluorescence (FDSS); hits give high values;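 active = calcium fluorescence ratio at least three times the spread of buffer wells, meaning a non-specific response in parental cells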
Each line names hits and unclear results; the compound was inactive in the other large screens (follow-up assays come after a bar, where shown). This is a sample that favours compounds with a hit; in the whole collection about 3.5% have one here.

CC(C)CN1C(=O)c2ccc(C(=O)Nc3c[nH]c(=O)[nH]c3=O)cc2C1=O	none
Cc1cc(NC(=O)CCCC(=O)O)nc(C)n1	MrgX1 antag -6.4 | MrgX1 ant reconf inactive | HEK293 Ca flux inactive | HEK293 Ca counter inactive | HEK293 Ca cntr2 inactive
CN(CC(=O)Nc1c(Cl)cccc1Cl)C(=O)C1CSC2(C)CCC(=O)N12 (stereo unspecified)	MrgX1 antag -6.82 | MrgX1 ant reconf inactive | HEK293 Ca flux inactive | HEK293 Ca counter inactive | HEK293 Ca cntr2 inactive
Cc1nn(C)cc1CN(C)C(=O)c1nn2c(c1Cl)NC(c1cccs1)CC2C(F)(F)F (stereo unspecified)	MrgX1 antag -5 | MrgX1 ant reconf 74% | HEK293 Ca flux inactive | HEK293 Ca counter inactive | HEK293 Ca cntr2 inactive
NC(=O)C1CCN(c2ncnc3c2c(-c2ccccc2)cn3-c2ccccc2)CC1	MrgX1 antag -5.2 | MrgX1 ant reconf inactive | HEK293 Ca flux inactive | HEK293 Ca counter inactive | HEK293 Ca cntr2 inactive
CC(=O)Nc1ccc(NC(=O)CC(NC(=O)c2ccccc2)c2ccccc2)cc1 (stereo unspecified)	none
Cc1ccccc1C(=O)Nc1nnc(-c2cccnc2)o1	none
Cc1nn(C)c(C(=O)N/N=C/c2ccc(-c3ccccc3)cc2)c1Cl	MrgX1 antag -10 | MrgX1 ant reconf inactive | HEK293 Ca flux inactive | HEK293 Ca counter inactive | HEK293 Ca cntr2 inactive
Cc1ccc(C)c(N(CC(=O)N2CCCCCC2)S(C)(=O)=O)c1	none
COc1ccccc1/C=C/c1onc(C)c1S(=O)(=O)N1CCC(C(=O)NC(C)C)CC1	MrgX1 antag -5.5 | MrgX1 ant reconf inactive | HEK293 Ca flux inactive | HEK293 Ca counter inactive | HEK293 Ca cntr2 inactive
CCC(=O)c1ccc(OC(=O)N2CCOCC2)cc1	none
N#CC1(NC(=O)CN2CCN(S(=O)(=O)c3ccccc3F)CC2)CCCC1	MrgX1 antag -4.9 | MrgX1 ant reconf inactive | HEK293 Ca flux inactive | HEK293 Ca counter inactive | HEK293 Ca cntr2 inactive
COc1ccccc1-c1nnc(SC2CCc3ccccc3NC2=O)s1 (stereo unspecified)	MrgX1 antag -6.4 | MrgX1 ant reconf inactive | HEK293 Ca flux inactive | HEK293 Ca counter inactive | HEK293 Ca cntr2 inactive
CC1=C(C(=O)Nc2ccccc2)C(c2ccco2)C(C#N)=C(SCC(=O)OC(C)C)N1 (stereo unspecified)	MrgX1 antag -11 | MrgX1 ant reconf inactive | HEK293 Ca flux inactive | HEK293 Ca counter inactive | HEK293 Ca cntr2 inactive
Cc1cccc(N(C)Cc2nnc(-c3cccc(Br)c3)o2)c1	none
CCC(C)(C)n1nnnc1C(c1ccc2ncccc2c1)N1CCCC(C)C1 (stereo unspecified)	MrgX1 antag -6.3 | MrgX1 ant reconf inactive | HEK293 Ca flux inactive | HEK293 Ca counter inactive | HEK293 Ca cntr2 inactive
O=C(Nc1cccc(C(=O)N2CCCCCC2)c1)c1ccco1	MrgX1 antag -4.7 | MrgX1 ant reconf inactive | HEK293 Ca flux inactive | HEK293 Ca counter inactive | HEK293 Ca cntr2 inactive
CC(C)c1ccc(NC2CCCN(C(=O)C3=NN(C)C(=O)CC3)C2)cc1 (stereo unspecified)	none
CC(=O)Nc1cc2cc(NS(=O)(=O)c3ccc(C)cc3)ccc2oc1=O	none
C=C1CCN([C@@H](C)C(=O)OCc2cccc(C)c2)S(=O)(=O)c2ccccc21	MrgX1 antag -11 | MrgX1 ant reconf inactive | HEK293 Ca flux inactive | HEK293 Ca counter inactive | HEK293 Ca cntr2 inactive
COC(=O)C(CC(=O)c1ccc(Br)cc1)n1nc(C)cc1C (stereo unspecified)	none
Cn1c(CCC(=O)OCC(=O)NCC(F)(F)F)nc(=O)c2ccccc21	MrgX1 antag -5.6 | MrgX1 ant reconf inactive | HEK293 Ca flux inactive | HEK293 Ca counter inactive | HEK293 Ca cntr2 inactive
CCCCc1ccc(NC(=O)Nc2cc(C)nn2C)cc1	none
O=C(O)COc1ccccc1Cc1ccccc1	none
C=CCNC(=O)C1COc2ccccc2O1 (stereo unspecified)	none
COc1ccc(N2CCN(C(=O)COC(=O)c3cccc(S(=O)(=O)Nc4cccc(C)c4)c3)CC2)cc1	none
Cc1ccc(-n2nc3c(=O)n(C(C)C(=O)NC4CC4)nc(C)c3c2C)cc1 (stereo unspecified)	none
OCC[C@@H]1C[C@@H](O)[C@H](O)[C@@]2(OCCc3ccccc32)O1	none
Cc1cc(C)cc(OCC(=O)Nc2cnn(CCCC(=O)O)c2)c1	none
O=C(c1ccc(Cl)c(S(=O)(=O)N2CCCCC2)c1)N1CCN(c2ccccc2)CC1	none
CCN(c1ccccc1)S(=O)(=O)c1ccc(OC)c(NC(=O)C2CC(=O)N(Cc3ccccc3)C2)c1 (stereo unspecified)	none
CC1=CC(=O)C(C(C)C)=C/C1=N/OS(=O)(=O)c1ccccc1	MrgX1 antag -14.2, RGS4 pot -8.18 | MrgX1 ant reconf inactive | HEK293 Ca flux inactive | HEK293 Ca counter inactive | HEK293 Ca cntr2 inactive
CC1CCCC(CC(=O)O)(CC(=O)O)C1 (stereo unspecified)	none
COC(=O)c1cc(OC)c(OC)cc1NC(=S)N1CCCCC1	MrgX1 antag -6.8 | MrgX1 ant reconf inactive | HEK293 Ca flux inactive | HEK293 Ca counter inactive | HEK293 Ca cntr2 inactive
Cc1csc(NC(=O)c2ccc(Cn3nc(C)c(Br)c3C)o2)n1	MrgX1 antag -4.78 | MrgX1 ant reconf 74.0% | HEK293 Ca flux inactive | HEK293 Ca counter inactive | HEK293 Ca cntr2 inactive
Cc1cc(/C=C2\SC(=S)N(C)C2=O)c(C)n1-c1ccc(O)cc1	MrgX1 antag -11.3 | MrgX1 ant reconf inactive | HEK293 Ca flux inactive | HEK293 Ca counter inactive | HEK293 Ca cntr2 inactive
COc1ccc(C2=NOC(C(=O)NCCCn3ccnc3)C2)cc1 (stereo unspecified)	none
COC1CCN(C(=O)CC2C(=O)NCCN2CC(C)(C)C)CC1 (stereo unspecified)	none
CCOC(=O)c1cnc(-n2nc(C)cc2C)nc1NC1CCCC1	MrgX1 antag -4.69 | MrgX1 ant reconf inactive | HEK293 Ca flux inactive | HEK293 Ca counter inactive | HEK293 Ca cntr2 inactive
CN1CCN(c2ccc(Cl)cc2NC(=O)CN2C(=O)NC(C)(c3ccccc3)C2=O)CC1 (stereo unspecified)	MrgX1 antag -4.5 | MrgX1 ant reconf inactive | HEK293 Ca flux inactive | HEK293 Ca counter inactive | HEK293 Ca cntr2 inactive
